Results reported in ChEMBL document CHEMBL1641445, “Synthesis, antiprotozoal, antimicrobial, β-hematin inhibition, cytotoxicity and methemoglobin (MetHb) formation activities of bis(8-aminoquinolines)” (Bioorg Med Chem, 2011).
Converted amounts (≈) assume the structure as drawn. The source made the active and inactive calls. No cut-off for these calls is given here.

Tests used:
[1] = Hematotoxicity against RBC assessed as formation of methemoglobin at 20 ug/ml relative to control; format: cell-based; settings: erythrocyte
In short: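 Metabolism-linked methemoglobin toxicity in vitro. Percent MetHb formation was determined at 20 µg/mL of compound relative to vehicle control.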

Plasmodium falciparum [2] = test: Antimalarial activity against chloroquine-sensitive Plasmodium falciparum D6 by LDH assay; format: functional, organism-based
In short: (§1)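 Antiplasmodial activity was measured in vitro against P. falciparum blood-stage cultures. Read-out was parasite lactate dehydrogenase (LDH) activity, with IC50 values expressed in µg/mL. The same protocol was used for the D6 and W2 strains.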

Plasmodium falciparum [3] = test: Antimalarial activity against chloroquine-resistant Plasmodium falciparum W2 by LDH assay; format: functional, organism-based; in short: as §1
Vero = test: Cytotoxicity against african green monkey Vero cells up to 10 ug/ml by neutral red assay; format: cell-based; settings: chlorocebus sabaeus
In short: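 Vero (monkey kidney) cells were exposed up to a highest concentration of 10 µg/mL. Viability was read by neutral red uptake.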

[4] = Inhibition of beta-hematin formation; format: functional
Leishmania donovani = test: Antileishmanial activity against promastigotes of Leishmania donovani by alamar blue assay; format: functional, organism-based
[5] = test system: Mycobacterium intracellulare; test: Antibacterial activity against Mycobacterium intracellular ATCC 23068 at 20 ug/ml by CLSI method; format: functional, organism-based
Candida albicans = test: Antifungal activity against Candida albicans ATCC 90028 at 20 ug/ml; format: functional, organism-based
Aspergillus fumigatus = test: Antifungal activity against Aspergillus fumigatus ATCC 90906 at 20 ug/ml; format: functional, organism-based
Nakaseomyces glabratus = test: Antifungal activity against Candida glabrata at 20 ug/ml; format: functional, organism-based
Pichia kudriavzevii = test: Antifungal activity against Candida krusei at 20 ug/ml; format: functional, organism-based
Plasmodium berghei = test: Antimalarial activity against Plasmodium berghei infected in mouse assessed as complete elimination of malaria parasites from animals at 100 mg/kg, po qd for 4 days measured up to 60 days; format: functional, organism-based; design: dose 100 mg/kg
In short: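 Rodent P. berghei (sensitive strain) blood-schizontocidal model, 6 mice per group. Compounds were given orally once daily for 4 days at 10, 25, 50 or 100 mg/kg/day. Cure meant complete parasite elimination with survival to day D+60.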

Staphylococcus aureus = test: Antibacterial activity against methicillin-resistant Staphylococcus aureus ATCC 43300 by CLSI method; format: functional, organism-based
In short: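 Broth dilution method (NCCLS M7-A5). […] MIC is the lowest concentration allowing no detectable growth. MBC is the lowest concentration killing the organism. Highest test concentration was 20 µg/mL.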

[6] = test system: Mycobacterium intracellulare; test: Antibacterial activity against Mycobacterium intracellular ATCC 23068 by CLSI method; format: functional, organism-based
Cryptococcus neoformans = test: Antifungal activity against Cryptococcus neoformans ATCC 90113; format: functional, organism-based
[7] = Leishmania donovani, read-out: IC50
[8] = Plasmodium falciparum, W2, read-out: IC50
[9] = Plasmodium falciparum, D6, read-out: IC50

Row | Compound | Methemoglobin formation [1] [%] | Activity (Vero) | IC50 [4] [µM] | IC90 (Leishmania donovani; Leishmania donovani) [µg/mL] | IC50 (Leishmania donovani; [7]) [µg/mL] | IC50 (Plasmodium falciparum [3]; [8]) [µg/mL] | IC50 (Plasmodium falciparum [2]; [9]) [µg/mL] | IC90 (Leishmania donovani) | also measured
1 | COc1cc(NC(C)CCCNC(=O)NC(=O)NCCCC(C)Nc2cc(OC)cc3ccc(C(C)(C)C)nc23)c2nc(C(C)(C)C)ccc2c1.Cl.Cl (centres undefined) | 8.8 | Non-toxic | > 1000 | > 40 | 25 | – | – | – | IC50 (Plasmodium falciparum [2]): Not Active; IC50 (Plasmodium falciparum [3]): Not Active
2 | COc1cc(NC(C)CCCNC(=O)NC(CCCNC(=N)N)C(=O)NCCCC(C)Nc2cc(OC)cc3cccnc23)c2ncccc2c1 (single isomer, unassigned; 39) | – | – | – | – | – | – | – | – | MBC [5]: inactive; MIC [5]: inactive; MFC (Candida albicans): inactive; MIC (Candida albicans): inactive; Activity (Aspergillus fumigatus): inactive; Activity (Nakaseomyces glabratus): inactive; Activity (Pichia kudriavzevii): inactive
3 | COc1cc(NC(C)CCCNSC(=O)NCCCC(C)Nc2cc(OC)cc3cccnc23)c2ncccc2c1.Cl.Cl (centres undefined) | 10.9 | Non-toxic | 153 | 38 | 20 | 4.76 | – | – | IC50 (Plasmodium falciparum [2]): Not Active
4 | COc1cc(NC(C)CCCNC(=O)NCCCC(C)Nc2cc(OC)cc3ccc(C(C)(C)C)nc23)c2nc(C(C)(C)C)ccc2c1.Cl.Cl (centres undefined) | 1 | Non-toxic | > 1000 | – | – | – | 3 | inactive | IC50 (Leishmania donovani): Not Active; Activity (Plasmodium berghei): inactive
5 | COc1cc(NC(C)CCCNC(=O)NC(CCCNC(=N)N)C(=O)NCCCC(C)Nc2cc(OC)cc3cccnc23)c2ncccc2c1.Cl (single isomer, unassigned; 36) | 3.1 | Non-toxic | 90 | 7.2 | – | – | – | – | IC50 (Staphylococcus aureus): 15 µg/mL; MIC (Staphylococcus aureus): 20 µg/mL; IC50 [6]: 15 µg/mL; MBC [6]: 20 µg/mL; MIC [6]: 20 µg/mL; IC50 (Candida albicans): Not Active; IC50 (Cryptococcus neoformans): 6.5 µg/mL; MFC (Cryptococcus neoformans): 10 µg/mL; MIC (Cryptococcus neoformans): 10 µg/mL
6 | COc1cc(NC(C)CCCNC(=O)NC(CCCNC(=N)N)C(=O)NCCCC(C)Nc2cc(OC)cc3cccnc23)c2ncccc2c1.Cl (single isomer, unassigned; 39) | 5.5 | Non-toxic | 88 | 36 | 19 | 1.5 | 2.4 | – | IC50 (Staphylococcus aureus): 15 µg/mL; MBC (Staphylococcus aureus): 20 µg/mL; IC50 [5]: Not Active; IC50 (Candida albicans): Not Active; IC50 (Cryptococcus neoformans): 15 µg/mL; MFC (Cryptococcus neoformans): 20 µg/mL; MIC (Cryptococcus neoformans): 20 µg/mL
7 | COc1cc(NC(C)CCCNC(=O)c2cncc(C(=O)NCCCC(C)Nc3cc(OC)cc4ccc(C(C)(C)C)nc34)c2)c2nc(C(C)(C)C)ccc2c1.Cl (centres undefined) | 0.55 | Non-toxic | 120 | – | 19 | – | – | inactive | –
8 | COc1cc(NC(C)CCCNC(=O)N[C@@H](CCCCN)C(=O)NCCCC(C)Nc2cc(OC)cc3ccc(C(C)(C)C)nc23)c2nc(C(C)(C)C)ccc2c1.Cl (some centres undefined) | 1.1 | Non-toxic | > 1000 | 38 | 19 | – | – | – | IC50 (Plasmodium falciparum [2]): Not Active; IC50 (Plasmodium falciparum [3]): Not Active; IC50 (Staphylococcus aureus): 8 µg/mL; MBC (Staphylococcus aureus): 20 µg/mL; MIC (Staphylococcus aureus): 20 µg/mL; IC50 [5]: Not Active; MBC [5]: inactive; MIC [5]: inactive
9 | N=C(N)c1ccc(OCCCCCOc2ccc(C(=N)N)cc2)cc1 [PENTAMIDINE] | – | – | – | 3.8 (≈ 11.2 µM) | – | – | – | – | –
10 | COc1cc(NC(C)CCCNCC(=O)NCCCC(C)Nc2cc(OC)cc3cccnc23)c2ncccc2c1.Cl.Cl (centres undefined) | 20.3 | Non-toxic | > 1000 | – | 20 | – | – | inactive | IC50 (Plasmodium falciparum [2]): Not Active; IC50 (Plasmodium falciparum [3]): Not Active
11 | COc1cc(NC(C)CCCNC(=O)C(=O)NCCCC(C)Nc2cc(OC)cc3cccnc23)c2ncccc2c1.Cl.Cl (centres undefined) | 6.45 | Non-toxic | > 1000 | > 40 | 15 | – | – | – | IC50 (Plasmodium falciparum [2]): Not Active; IC50 (Plasmodium falciparum [3]): Not Active
12 | COc1cc(NC(C)CCCNC(=S)NCCCC(C)Nc2cc(OC)cc3ccc(C(C)(C)C)nc23)c2nc(C(C)(C)C)ccc2c1.Cl.Cl (centres undefined) | 0.75 | Non-toxic | > 1000 | 31 | 9 | 2.3 | 3 | – | –
13 | C[C@@H]1CC[C@H]2[C@@H](C)C(=O)O[C@@H]3O[C@@]4(C)CC[C@@H]1[C@]32OO4 [ARTEMISININ] | – | – | – | – | – | – | 0.015 (≈ 0.0531 µM) | – | –
14 | COc1cc(NC(C)CCCNC(=O)c2ccncc2C(=O)NCCCC(C)Nc2cc(OC)cc3ccc(C(C)(C)C)nc23)c2nc(C(C)(C)C)ccc2c1.Cl (centres undefined) | 1.2 | Non-toxic | 70 | 31 | 16 | 0.87 | 1.5 | – | IC50 (Staphylococcus aureus): 15 µg/mL; MBC (Staphylococcus aureus): 20 µg/mL; MIC (Staphylococcus aureus): 20 µg/mL; IC50 [5]: Not Active; MBC [5]: inactive; MIC [5]: inactive
15 | COc1cc(NC(C)CCCNC(=O)NC(CCCN)C(=O)NCCCC(C)Nc2cc(OC)cc3cccnc23)c2ncccc2c1.Cl (single isomer, unassigned; 40) | 6.1 | Non-toxic | 154 | 39 | 18 | 2.8 | 4.2 | – | IC50 (Staphylococcus aureus): 10 µg/mL; MIC (Staphylococcus aureus): 20 µg/mL; IC50 [5]: Not Active; IC50 (Candida albicans): Not Active; IC50 (Cryptococcus neoformans): 7 µg/mL
16 | COc1cc(NC(C)CCCNC(=O)NC(CCCN)C(=O)NCCCC(C)Nc2cc(OC)cc3cccnc23)c2ncccc2c1.Cl (single isomer, unassigned; 37) | 7.9 | Non-toxic | 88 | 40 | 14 | 2 | 2.8 | – | IC50 (Candida albicans): Not Active; IC50 (Cryptococcus neoformans): 15 µg/mL; MFC (Cryptococcus neoformans): 20 µg/mL; MIC (Cryptococcus neoformans): 20 µg/mL
17 | C[C@@H]1[C@H](O)[C@@H](C)/C=C/C=C/C=C/C=C/C=C/C=C/C=C/[C@H](O[C@@H]2O[C@H](C)[C@@H](O)[C@H](N)[C@@H]2O)C[C@@H]2O[C@](O)(C[C@@H](O)C[C@@H](O)[C@H](O)CC[C@@H](O)C[C@@H](O)CC(=O)O[C@H]1C)C[C@H](O)[C@H]2C(=O)O [AMPHOTERICIN B] | – | – | – | 0.35 (≈ 0.379 µM) | – | – | – | – | –
18 | COc1cc(NC(C)CCCNC(=O)NC(CCCCN)C(=O)NCCCC(C)Nc2cc(OC)cc3cccnc23)c2ncccc2c1.Cl (single isomer, unassigned) | 3.75 | Non-toxic | 80 | > 40 | 18 | 2.7 | 2.7 | – | –
19 | COc1cc(NC(C)CCCNC(=O)NCCCC(C)Nc2cc(OC)cc3cccnc23)c2ncccc2c1.Cl.Cl (centres undefined) | 9.8 | Non-toxic | > 1000 | – | – | 4.76 | 4.76 | inactive | IC50 (Leishmania donovani): Not Active; Activity (Plasmodium berghei): inactive
20 | COc1cc(NC(C)CCCN)c2nc(C(C)(C)C)ccc2c1 (centres undefined) | – | – | 2.9 | – | – | – | – | – | –
21 | COc1cc(NC(C)CCCNC(=O)c2cccc(C(=O)NCCCC(C)Nc3cc(OC)cc4ccc(C(C)(C)C)nc34)n2)c2nc(C(C)(C)C)ccc2c1.Cl (centres undefined) | 0.25 | Non-toxic | > 1000 | – | – | 4.5 | – | inactive | IC50 (Plasmodium falciparum [2]): Not Active; IC50 (Leishmania donovani): Not Active
22 | COc1cc(NC(C)CCCNC(=O)c2cccc(C(=O)NCCCC(C)Nc3cc(OC)cc4cccnc34)n2)c2ncccc2c1.Cl (centres undefined) | 5.7 | Non-toxic | 123 | – | 6.5 | 2.3 | – | inactive | –
23 | COc1cc(NC(C)CCCNC(=O)c2ccncc2C(=O)NCCCC(C)Nc2cc(OC)cc3cccnc23)c2ncccc2c1.Cl (centres undefined) | 3.55 | Non-toxic | 108 | – | – | 1.7 | 3 | inactive | IC50 (Leishmania donovani): Not Active
24 | COc1cc(NC(C)CCCNC(=O)c2cncc(C(=O)NCCCC(C)Nc3cc(OC)cc4cccnc34)c2)c2ncccc2c1.Cl (centres undefined) | 5.5 | Non-toxic | 110 | – | 18 | 3 | 3.3 | inactive | –
25 | COc1cc(NC(C)CCCNC(=O)NC(=O)NCCCC(C)Nc2cc(OC)cc3cccnc23)c2ncccc2c1.Cl.Cl (centres undefined) | 2.25 | Non-toxic | 155 | – | – | 3.4 | 4.76 | inactive | IC50 (Leishmania donovani): Not Active; Activity (Plasmodium berghei): inactive
